Paper PMC3862411 (International Journal for Parasitology, Drugs and Drug …, 2012)
Several values for one entry are separate records, joined by “and”; a condition that tells them apart may be missing. Equal entries are not always repeated. Marks after values point to notes of the source that are not given here.

How the values were obtained:
[1] = system: Haemonchus spp.; experiment: Adult nematode worm counts and efficacy 14 days post-treatment; type: in vivo; conditions: abomasum, 14 days post-administration, IR 0.2 mg/kg
In short: (§1)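 Romney Marsh lambs (27.2 ± 4.48 kg), naturally infected with resistant GI nematodes and grazing lucerne/clover pasture, got a single intraruminal dose of test compound at 0.2 mg/kg. Six treated and six untreated lambs were killed by captive bolt at day 14. Abomasal, small and large intestinal contents were counted by WAAVP guidelines. Geometric mean worm burdens gave % efficacy, treated versus untreated.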

[2] = system: Trichostrongylus axei; experiment: as above; type: in vivo; conditions: abomasum, 14 days post-administration, IR 0.2 mg/kg
In short: as §1

[3] = system: Cooperia spp.; experiment: as above; type: in vivo; conditions: small intestine, 14 days post-administration, IR 0.2 mg/kg
In short: as §1

[4] = system: Teladorsagia spp.; experiment: as above; type: in vivo; conditions: abomasum, 14 days post-administration, IR 0.2 mg/kg
In short: as §1

[5] = system: Trichuris spp.; experiment: as above; type: in vivo; conditions: large intestine, 14 days post-administration, IR 0.2 mg/kg
In short: as §1

[6] = system: Nematodirus spp.; experiment: as above; type: in vivo; conditions: small intestine, 14 days post-administration, IR 0.2 mg/kg
In short: as §1

[7] = system: Trichostrongylus colubriformis; experiment: as above; type: in vivo; conditions: small intestine, 14 days post-administration, IR 0.2 mg/kg
In short: as §1

[8] = system: resistant Haemonchus contortus; type: in vivo; conditions: for Total mass of H. contortus specimens recovered: day 1 and 2 post-treatment, IR 0.2 mg/kg
In short: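 Infected lambs got test compound intraruminally at 0.2 mg/kg, four killed at 0.5, 1 and 2 days. The total H. contortus mass from abomasal contents was washed in 4 °C saline, blotted, weighed and frozen at −20 °C. Drug was measured by fluorescence HPLC (C18, 0.2% acetic acid/methanol/acetonitrile 1.6/60/38.4, 1.5 ml/min, 30 °C, ex 365/em 475 nm). n = 4.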

[9] = type: in vivo, lambs; conditions: for AUC: area under the concentration vs time curve extrapolated to infinity / Cmax: peak plasma concentration / Tmax: time to peak plasma concentration / t 1/2 el: elimination half-life: mean ± SD, n = 6
In short: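 Six infected lambs per group got test compound intraruminally at 0.2 mg/kg. Heparinized jugular blood was taken before and at 0, 3, 6, 9 h and 1–13 days, spun at 2000g for 20 min, and plasma assayed by fluorescence HPLC. Non-compartmental analysis: Cmax observed; AUC by trapezoidal rule extrapolated to infinity; t½ = ln2/λz; MRT from AUMC/AUC. Mean ± SD; ANOVA or Kruskal–Wallis.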

[10] = system: resistant GI nematodes; experiment: Faecal egg count reduction test; type: in vivo, GI nematodes in lambs; conditions: IR 0.2 mg/kg; for FECRT: 14 days post-treatment vs untreated control; for Mean epg (range), arithmetic mean of eggs per gram of faeces: Day 14 post-treatment
In short: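 Faeces were sampled at day −1 and day 14 after a single intraruminal 0.2 mg/kg dose to naturally infected lambs. Eggs per gram were counted by modified McMaster. FECRT compared arithmetic mean epg of treated versus untreated controls at day 14, with 95% confidence limits per Coles. Counts were compared by Kruskal–Wallis.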

[11] = Drug concentrations in GI contents and mucosal tissues; type: in vivo, lambs; conditions: for Drug concentration, abomasal mucosa / Drug concentration, intestinal mucosa: IR 0.2 mg/kg, lambs
In short: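 After intraruminal 0.2 mg/kg test compound, four infected lambs per time point were killed at 0.5, 1 and 2 days. Abomasal and cranial jejunum contents and mucosal tissue were sampled, stored at −20 °C and assayed by validated fluorescence HPLC (C18, 30 °C, ex 365/em 475 nm). Values are in ng/g, mean ± SD, n = 4.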

[12] = system: mammalian P-gp; conditions: in vitro; ref Lespine et al., 2007; cited from earlier work
[13] = sheep, plasma, other: intraruminal, 0.2 mg/kg
[14] = sheep (lambs), abomasal mucosa, other: intraruminal, 0.2 mg/kg

Compound | Efficacy, Haemonchus spp. (H. contortus) [1] [%] | Worm counts (geometric mean), Haemonchus spp. [1] | Efficacy, Trichostrongylus axei [2] [%] | Worm counts (geometric mean), Trichostrongylus axei [2] | Efficacy, Cooperia spp. [3] [%] | Worm counts (geometric mean), Cooperia spp. [3] | Efficacy, Teladorsagia spp. [4] [%] | Worm counts (geometric mean), Teladorsagia spp. [4] | Efficacy, Trichuris spp. [5] [%] | Worm counts (geometric mean), Trichuris spp. [5] | Efficacy, Nematodirus spp. [6] [%] | Worm counts (geometric mean), Nematodirus spp. [6] | Efficacy, Trichostrongylus colubriformis [7] [%] | Worm counts (geometric mean), Trichostrongylus colubriformis [7] | Total mass of H. contortus specimens recovered [8] [g] | Time up to which drug was detected in plasma ([9]; lambs, IR 0.2 mg/kg) | AUC: area under the concentration vs time curve extrapolated to infinity ([9]; lambs, IR 0.2 mg/kg, plasma) | Cmax: peak plasma concentration ([9]; lambs, IR 0.2 mg/kg, plasma) | FECRT [10] | Mean epg (range), arithmetic mean of eggs per gram of faeces [10] | further results
CC[C@H](C)[C@H]1O[C@]2(CC[C@@H]1C)C[C@@H]1C[C@@H](C/C=C(\C)[C@@H](O[C@H]3C[C@H](OC)[C@@H](O[C@H]4C[C@H](OC)[C@@H](O)[C@H](C)O4)[C@H](C)O3)[C@@H](C)/C=C/C=C3\CO[C@@H]4[C@H](O)C(C)=C[C@@H](C(=O)O1)[C@]34O)O2 [IVM, ivermectin] | 20.1 | 1021 | 100 | 0 | 98.2 | 3.08 | 99.7 | 5 | 100 | 0 | 99.5 | 4.87 | 99.3 | 6.28 | 1.02 to 1.38 | up to 8 days post-treatment | 23.6 ± 7.63^a ng d/ml | 9.02 ± 1.47^b ng/ml | 0% | 4620^a (1860–12480) | Tmax: time to peak plasma concentration ([9]; lambs, IR 0.2 mg/kg, plasma): 1.06 ± 0.52^a days; t 1/2 el: elimination half-life ([9]; lambs, IR 0.2 mg/kg, plasma): 1.15 ± 0.30^a days; Drug concentration, abomasal mucosa ([11]; 0.5 days post-treatment): 76.5 ± 9.83^a ng/g; Drug concentration, intestinal mucosa ([11]; 0.5 days post-treatment): 198 ± 55.7^a ng/g; Drug concentration, abomasal mucosa ([11]; 1 day post-treatment): 58.2 ± 8.75^a ng/g; Drug concentration, intestinal mucosa ([11]; 1 day post-treatment): 117 ± 26.8^a ng/g; Drug concentration, abomasal mucosa ([11]; 2 days post-treatment): 42.6 ± 4.53^a ng/g; Drug concentration, intestinal mucosa ([11]; 2 days post-treatment): 128 ± 51.4^a ng/g
CO/N=C1\C[C@]2(C[C@@H]3C[C@@H](C/C=C(\C)C[C@@H](C)/C=C/C=C4\CO[C@@H]5[C@H](O)C(C)=C[C@@H](C(=O)O3)[C@]45O)O2)O[C@H](/C(C)=C/C(C)C)[C@H]1C [MXD, moxidectin] | 89.6 | 133 | 100 | 0 | 100 | 0 | 100 | 0 | 100 | 0 | 100 | 0 | 100 | 0 | 0.13 to 0.14 | ≤ 13 days post-treatment | 29.5 ± 3.87^a ng d/ml |  | 86% and 86.8% | 570^b (240–960) | Affinity by mammalian P-gp compared to avermectin-type compounds [12]: lower affinity; Drug concentrations recovered within adult H. contortus compared to ABM and IVM ([8]; day 2 post-treatment): lower; Plasma mean residence time (MRT) compared to ABM and IVM ([9]; lambs, IR 0.2 mg/kg): significant longer; Cmax [9, 13]: 11.3 ± 2.87 ng/mL; Tmax [9, 13]: 13 h; half-life [9, 13]: 113 h; Concentrations in GI contents and mucosal tissues compared to IVM and ABM ([11]; 2 days post-treatment): significantly lower; concentration at 0.5 days [11, 14]: 65.5 ± 9.74 ng/g; concentration at 1 day [11, 14]: 48.3 ± 12.7 ng/g; concentration at 2 days [11, 14]: 30.1 ± 5.8 ng/g
abamectin [ABM] | 39.7 | 769 | 100 | 0 | 100 | 0 | 100 | 0 | 100 | 0 | 99.8 | 2.32 | 100 | 0 | 1.13 to 1.50 | up to 8 days post-treatment | 34.8 ± 11.3^a ng d/ml | 13.6 ± 2.64^a ng/ml | 0% | 4460^a (1200–6000) | Tmax: time to peak plasma concentration ([9]; lambs, IR 0.2 mg/kg, plasma): 0.90 ± 0.26^a days; t 1/2 el: elimination half-life ([9]; lambs, IR 0.2 mg/kg, plasma): 1.10 ± 0.25^a days; Drug concentration, abomasal mucosa ([11]; 0.5 days post-treatment): 76.8 ± 11.6^a ng/g; Drug concentration, intestinal mucosa ([11]; 0.5 days post-treatment): 203 ± 11.5^a ng/g; Drug concentration, abomasal mucosa ([11]; 1 day post-treatment): 78 ± 24.2^a ng/g; Drug concentration, intestinal mucosa ([11]; 1 day post-treatment): 152 ± 12.4^a ng/g; Drug concentration, abomasal mucosa ([11]; 2 days post-treatment): 64.6 ± 45.4^ab ng/g; Drug concentration, intestinal mucosa ([11]; 2 days post-treatment): 118 ± 85.9^a ng/g
